Results on nine molecules are retold here after ChEMBL document CHEMBL3351279, “Topoisomerase II inhibitors from the roots of Stellera chamaejasme L” (Bioorg Med Chem, 2014).

Test [1] has as its target DNA topoisomerase 2-alpha (Homo sapiens) (UniProt P11388). Put plainly: Inhibition of DNA topoisomerase-2 (unknown origin) assessed as inhibition of kDNA decatenation at 100 uM after 15 mins by agarose gel electrophoresis.
For test [2], the target named is T1, DNA topoisomerase 1 (Homo sapiens) (UniProt P11387).
T1 sequence (whole entry): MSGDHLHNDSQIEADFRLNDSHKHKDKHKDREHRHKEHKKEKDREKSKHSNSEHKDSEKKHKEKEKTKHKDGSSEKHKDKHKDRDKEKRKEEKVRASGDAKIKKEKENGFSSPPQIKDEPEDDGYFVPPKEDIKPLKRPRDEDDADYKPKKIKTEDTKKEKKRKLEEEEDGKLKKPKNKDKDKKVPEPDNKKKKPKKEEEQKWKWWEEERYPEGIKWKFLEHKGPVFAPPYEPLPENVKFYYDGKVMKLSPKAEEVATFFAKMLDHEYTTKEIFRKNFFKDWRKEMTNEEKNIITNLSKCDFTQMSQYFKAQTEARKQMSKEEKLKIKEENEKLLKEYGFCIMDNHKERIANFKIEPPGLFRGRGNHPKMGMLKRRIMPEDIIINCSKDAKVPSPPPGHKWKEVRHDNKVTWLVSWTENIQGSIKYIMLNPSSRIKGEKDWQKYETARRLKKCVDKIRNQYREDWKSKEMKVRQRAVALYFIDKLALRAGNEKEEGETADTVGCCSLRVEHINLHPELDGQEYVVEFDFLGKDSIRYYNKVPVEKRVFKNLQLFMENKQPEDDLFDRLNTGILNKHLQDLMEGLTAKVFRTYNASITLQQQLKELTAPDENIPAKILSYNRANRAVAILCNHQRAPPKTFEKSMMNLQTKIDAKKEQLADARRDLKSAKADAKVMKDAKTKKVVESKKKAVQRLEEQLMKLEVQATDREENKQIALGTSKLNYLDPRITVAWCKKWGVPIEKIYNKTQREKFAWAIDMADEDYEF
Put plainly: Inhibition of DNA topoisomerase-1 (unknown origin) assessed as inhibition of supercoiled pBR322 relaxation up to 100 uM after 15 mins by gel electrophoresis. In short, it runs like this: (§1)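 Supercoiled pBR322 relaxation with compounds at 100 µM. Topo I: 12.5 µg/mL DNA, 0.01 unit/µL enzyme, no ATP. Topo IIα: 6.67 µg/mL DNA, 0.0467 units/µL enzyme, 1 mM ATP. 37°C for 15 min, SDS stop, 1% agarose/TAE gel at 4 V/cm for 1 h, ethidium bromide stain.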

For test [3], the system named is A549. Put plainly: Cytotoxicity against human A549 cells after 72 hrs by SRB assay. Type of test: functional, cell-based. Conditions: A549, 72 h. In short, it runs like this:
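A549 cells grown in F12 with 10% heat-inactivated FBS (37°C, 5% CO2), seeded overnight, then exposed 72 h. Fixed in cold 10% TCA for 1 h at 4°C, stained with 4 mg/mL SRB in 1% acetic acid for 15 min, solubilized in 10 mM Tris-HCl, read at A560. Inhibition = [1 − A560treated/A560control]×100%; IC50 by Logit method, at least three independent tests.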
Background: In SRB staining, fixed cells bind dye roughly in proportion to their protein.

The target in test [4] is DNA topoisomerase 2-alpha (Homo sapiens) (UniProt P11388). Briefly: Inhibition of DNA topoisomerase-2 (unknown origin) assessed as inhibition of supercoiled pBR322 relaxation at 100 uM after 15 mins by gel electrophoresis. In short, it runs like this: as §1
Chain of DNA topoisomerase 2-alpha (Homo sapiens) (P11388 whole entry): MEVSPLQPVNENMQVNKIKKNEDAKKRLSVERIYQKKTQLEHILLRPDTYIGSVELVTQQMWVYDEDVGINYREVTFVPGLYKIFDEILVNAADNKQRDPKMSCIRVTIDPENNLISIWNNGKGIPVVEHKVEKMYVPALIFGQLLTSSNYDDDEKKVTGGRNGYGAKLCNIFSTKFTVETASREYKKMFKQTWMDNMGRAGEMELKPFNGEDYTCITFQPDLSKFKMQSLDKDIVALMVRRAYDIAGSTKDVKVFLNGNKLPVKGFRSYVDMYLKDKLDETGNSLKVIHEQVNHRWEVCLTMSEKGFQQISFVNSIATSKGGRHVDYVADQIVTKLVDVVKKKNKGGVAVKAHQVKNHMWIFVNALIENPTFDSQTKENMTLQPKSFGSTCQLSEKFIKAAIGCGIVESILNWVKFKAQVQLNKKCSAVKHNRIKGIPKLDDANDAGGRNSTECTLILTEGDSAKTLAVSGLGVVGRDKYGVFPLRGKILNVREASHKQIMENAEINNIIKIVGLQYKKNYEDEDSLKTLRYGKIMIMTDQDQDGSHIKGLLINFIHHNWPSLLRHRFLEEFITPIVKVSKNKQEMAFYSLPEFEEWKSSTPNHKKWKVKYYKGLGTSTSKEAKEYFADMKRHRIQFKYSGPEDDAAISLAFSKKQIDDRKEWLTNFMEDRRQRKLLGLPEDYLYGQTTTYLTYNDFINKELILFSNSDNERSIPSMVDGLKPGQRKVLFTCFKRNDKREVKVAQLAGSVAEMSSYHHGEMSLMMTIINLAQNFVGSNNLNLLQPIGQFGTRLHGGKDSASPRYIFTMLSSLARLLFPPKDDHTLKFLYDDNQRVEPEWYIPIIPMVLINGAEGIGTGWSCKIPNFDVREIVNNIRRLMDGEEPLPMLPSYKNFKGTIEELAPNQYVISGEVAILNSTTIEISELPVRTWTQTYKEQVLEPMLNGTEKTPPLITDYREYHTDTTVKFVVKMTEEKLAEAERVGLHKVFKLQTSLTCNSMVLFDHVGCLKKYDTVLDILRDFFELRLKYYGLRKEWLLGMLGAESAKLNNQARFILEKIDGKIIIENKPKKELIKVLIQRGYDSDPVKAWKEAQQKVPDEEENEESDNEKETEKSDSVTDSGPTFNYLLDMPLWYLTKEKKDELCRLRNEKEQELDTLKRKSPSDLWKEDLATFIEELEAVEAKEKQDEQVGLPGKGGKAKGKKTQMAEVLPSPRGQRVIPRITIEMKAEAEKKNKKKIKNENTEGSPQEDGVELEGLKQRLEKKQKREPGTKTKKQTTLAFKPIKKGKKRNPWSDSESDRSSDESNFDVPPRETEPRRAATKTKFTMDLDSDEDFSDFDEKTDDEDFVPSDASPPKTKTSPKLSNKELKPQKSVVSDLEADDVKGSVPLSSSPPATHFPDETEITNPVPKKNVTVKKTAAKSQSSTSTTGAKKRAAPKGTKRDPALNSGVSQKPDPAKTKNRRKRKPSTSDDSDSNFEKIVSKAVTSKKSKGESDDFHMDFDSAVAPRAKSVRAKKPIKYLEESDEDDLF
Test [5] relates to A549. Briefly: Cell cycle arrest in human A549 cells assessed as accumulation at G2 phase at 300 nM after 24 hrs by propidium iodide staining-based flow cytometry (reference value: 18%). Type of test: functional. On the technique in general: A flow cytometer gives signals particle by particle.
Test [6] has as its system A549. Put plainly: Induction of apoptosis in human A549 cells assessed as early apoptotic cells at 10 nM after 48 hrs by Annexin V/propidium iodide staining-based flow cytometry (reference value: 5.75%). The class given is functional. In short, it runs like this:
(§2)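 After 48 h exposure, A549 cells resuspended in cold binding buffer with Annexin-V-FITC and PI, kept 10 min at room temperature in the dark, then analyzed on a FACSCalibur. Annexin-V+/PI− cells counted as early apoptotic.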

Test [7] relates to A549. Put plainly: Induction of apoptosis in human A549 cells assessed as early apoptotic cells at 30 nM after 48 hrs by Annexin V/propidium iodide staining-based flow cytometry (reference value: 5.75%). Type of test: functional. In short, it runs like this: as §2
In test [8] the test system is A549. Put plainly: Cell cycle arrest in human A549 cells assessed as accumulation at G2/M phase at 10 to 300 nM after 24 hrs by propidium iodide staining-based flow cytometry. The class given is functional.

Structures are written as SMILES. The source made the active and inactive calls. The rule behind the calls is not given here. Where only a bound is given, the exact number is not on record here.

What is called IC50 is the concentration at which inhibition is half-maximal. As to `C=C(C)[C@]12C[C@@H](C)[C@@]34O[C@](/C=C/C=C/CCCCCCCCC)(O[C@@H]1[C@@H]3[C@@H]1O[C@]1(CO)[C@@H](O)[C@]1(O)C(=O)C(C)=C[C@H]14)O2`, the inhibition entry in test [1] and in test [4] was “Active” each time. The inhibition result in test [2] was “inactive”. The molecule also had an IC50 in the test on A549 [3] of 0.7 nM.
Turning to `C=C(C)[C@@]12O[C@@]3(/C=C/C=C/CCCCCCCCC)O[C@@H]1[C@@H]1[C@@H]4O[C@]4(CO)[C@@H](O)[C@]4(O)C(=O)C(C)=C[C@H]4[C@@]1(O3)[C@H](C)[C@H]2OC(C)=O`, the midpoint of inhibition in the test with A549 [3], the IC50, lay at 0.4 nM.
Same read-out and setting: the value for `C[C@H]1CC=C2[C@H]1C[C@]1(O)C(=O)C[C@@]2(C)C1(C)CO` (stereo not given in full) was 1950 nM.
For `COc1cc([C@H]2OC[C@@H]3Cc4cc(OC)c(O)cc4C[C@@H]32)ccc1O`, the inhibition entry in test [1] and in test [4] was “Active” throughout. Further, the inhibition entry in test [2] was “inactive”. In addition, in the test on A549 [3], half-maximal inhibition (IC50) required 1530 nM.
For the molecule `C=C(C)[C@]12C[C@@H](C)[C@@]34O[C@](CCCCCCCCC)(O[C@@H]1[C@@H]3[C@@H]1O[C@]1(CO)[C@@H](O)[C@]1(O)C(=O)C(C)=C[C@H]14)O2` [SIMPLEXIN], the IC50 with A549 [3] was found to be 0.3 nM.
The same measure, in the same setting: the result for `COc1cc(C[C@H]2COC(=O)[C@@H]2Cc2ccc3c(c2)OCO3)ccc1O` reads 273 nM.
On to `C=C(C)[C@@]1(O)[C@H](OC(=O)/C=C/C=C/CCCCCCCC)[C@@H]2[C@@H]3O[C@]3(CO)[C@@H](O)[C@]3(O)C(=O)C(C)=C[C@H]3[C@@]2(O)[C@H](C)[C@H]1OC(C)=O`, for which the inhibition entry in test [1] and in test [4] was “Active” throughout. Besides, the inhibition entry in test [2] is “inactive”. In addition, the midpoint of inhibition in the test on A549 [3], the IC50, lay at 24 nM.
As for `COc1cc([C@@H]2c3cc4c(cc3[C@@H](O[C@@H]3O[C@@H]5CO[C@@H](C)O[C@H]5[C@H](O)[C@H]3O)[C@H]3COC(=O)[C@H]23)OCO4)cc(OC)c1O`, in test [4], the inhibition result was “Active”.
As to `C=C(C)[C@]1(OC(=O)/C=C\C=C\CCCCCCCCC)C[C@@H](C)[C@@]2(O)[C@H]([C@H]1O)[C@@H]1O[C@]1(CO)[C@@H](O)[C@]1(O)C(=O)C(C)=C[C@H]12`, the figures for the Activity in the test with A549 [5], in the test with A549 [6] and with A549 [7] were >50%, 17.57% and 19.94%, respectively. Moreover, the inhibition result in test [1] and in test [4] was “Active” each time. The inhibition entry in test [2] is “inactive”. In addition, in the test with A549 [3], the IC50 worked out at 2.7 nM. For the same molecule, in the test on A549 [8], the result was Active.
